These results are taken from ChEMBL document CHEMBL1129585, “Synthesis and biological activity of conformationally restricted analogs of milnacipran: (1S,2R)-1-phenyl-2-[(S)-1-aminopropyl]-N,N-diethylcyclopropanecarboxami de, an efficient noncompetitive N-methyl-D-aspartic acid receptor antagonist” (J Med Chem, 1996).

For one assay, the target named is Glutamate NMDA receptor. The experiment in a line: Inhibition of [3H]-MK-801 binding to NMDA receptor from rat cerebral cortical synaptic membrane.
The species entered for another assay is Rattus norvegicus. In words: Ratio of 5 HT inhibition to NMDA receptor binding.
Assay [1] concerns the target Sodium-dependent serotonin transporter (Rattus norvegicus, UniProt P31652). The experiment in a line: Inhibition of [3H]-paroxetine binding on serotonin transporter of rat cerebral cortical synaptic membrane. The procedure, abridged:
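Rat cerebral cortical synaptic membranes incubated with test agent at various concentrations, [³H]paroxetine 2 nM, in 50 mM Tris-HCl pH 7.4 with 120 mM NaCl and 5 mM KCl, 20 °C for 45 min. Stopped by rapid filtration on polyethylenimine-presoaked glass-fiber filters, washed with cold Tris-HCl. Bound radioactivity counted. Result given as Ki.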

Assay [2] addresses Glutamate receptor ionotropic, NMDA 2C (Rattus norvegicus) (UniProt Q00961). In words: (§1) Percentage inhibition of N-methyl-D-aspartic acid (NMDA) receptor produced by oocytes. The format is cell-based. The conditions noted are these: Xenopus laevis; Oocyte; concentration not given here. The procedure, abridged: (§2)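 Xenopus oocytes injected with whole-brain mRNA from 10-day-old Wistar rats (guanidine/CsCl extraction), then two-electrode voltage-clamped with 3 M KCl-filled electrodes. Currents evoked by 30 µM NMDA plus 10 µM Gly with test agent present at different concentrations. Block of the NMDA response recorded as percent inhibition or IC50.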

In assay [3] the target is Glutamate receptor ionotropic, NMDA 2C (Rattus norvegicus, UniProt Q00961). In words: Concentration required to inhibit of N-methyl-D-aspartic acid (NMDA) receptor produced by oocytes. Format: functional, cell-based, Oocyte. The procedure, abridged: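 Xenopus oocytes were injected with whole-brain mRNA from 10-day-old Wistar rats, extracted by the guanidine/CsCl method. They were two-electrode voltage-clamped with electrodes filled with 3 M KCl. Currents were evoked by 30 µM NMDA plus 10 µM Gly in the presence of test compound at different concentrations. The read-out was block of the NMDA response, given as IC50 or percent inhibition.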
Sequence of Glutamate receptor ionotropic, NMDA 2C (Q00961 whole entry): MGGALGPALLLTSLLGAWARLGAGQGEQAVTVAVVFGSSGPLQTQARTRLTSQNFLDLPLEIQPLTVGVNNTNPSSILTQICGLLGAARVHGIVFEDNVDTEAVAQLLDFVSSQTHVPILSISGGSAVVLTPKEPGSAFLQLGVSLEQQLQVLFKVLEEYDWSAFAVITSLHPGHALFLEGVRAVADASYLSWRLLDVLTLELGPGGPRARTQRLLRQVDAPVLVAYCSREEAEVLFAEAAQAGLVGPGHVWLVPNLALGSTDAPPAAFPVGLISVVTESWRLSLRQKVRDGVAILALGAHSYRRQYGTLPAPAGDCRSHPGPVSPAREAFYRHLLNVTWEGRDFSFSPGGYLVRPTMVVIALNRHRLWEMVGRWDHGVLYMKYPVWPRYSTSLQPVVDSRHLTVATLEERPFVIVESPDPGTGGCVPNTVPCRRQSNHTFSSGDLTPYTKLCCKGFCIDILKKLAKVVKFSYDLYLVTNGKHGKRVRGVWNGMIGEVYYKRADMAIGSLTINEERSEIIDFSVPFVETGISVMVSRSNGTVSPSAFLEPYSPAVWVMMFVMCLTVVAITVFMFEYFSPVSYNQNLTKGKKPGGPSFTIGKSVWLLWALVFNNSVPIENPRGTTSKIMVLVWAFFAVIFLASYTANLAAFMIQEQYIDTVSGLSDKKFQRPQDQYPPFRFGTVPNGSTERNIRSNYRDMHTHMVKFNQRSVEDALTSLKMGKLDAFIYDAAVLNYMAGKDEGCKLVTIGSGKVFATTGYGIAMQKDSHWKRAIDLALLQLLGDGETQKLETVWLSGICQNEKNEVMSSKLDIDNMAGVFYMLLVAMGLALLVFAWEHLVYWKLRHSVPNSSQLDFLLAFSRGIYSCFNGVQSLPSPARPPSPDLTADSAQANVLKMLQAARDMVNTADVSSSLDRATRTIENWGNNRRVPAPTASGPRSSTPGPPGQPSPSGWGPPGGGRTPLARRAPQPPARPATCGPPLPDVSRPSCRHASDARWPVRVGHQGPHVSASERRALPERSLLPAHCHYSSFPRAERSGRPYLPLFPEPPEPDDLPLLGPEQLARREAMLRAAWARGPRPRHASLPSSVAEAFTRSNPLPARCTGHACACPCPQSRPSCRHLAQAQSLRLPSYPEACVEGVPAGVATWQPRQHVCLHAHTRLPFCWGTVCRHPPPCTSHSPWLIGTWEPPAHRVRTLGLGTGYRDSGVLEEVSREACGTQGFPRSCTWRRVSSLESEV

Assay [4] concerns the target Glutamate receptor ionotropic, NMDA 2C (Rattus norvegicus) (UniProt Q00961). The assay is described as §1. Format: functional, cell-based. The conditions noted are these: Xenopus laevis; Oocyte; concentration not given here. A digest of the protocol: as §2

Sequence of Sodium-dependent serotonin transporter (P31652 whole entry): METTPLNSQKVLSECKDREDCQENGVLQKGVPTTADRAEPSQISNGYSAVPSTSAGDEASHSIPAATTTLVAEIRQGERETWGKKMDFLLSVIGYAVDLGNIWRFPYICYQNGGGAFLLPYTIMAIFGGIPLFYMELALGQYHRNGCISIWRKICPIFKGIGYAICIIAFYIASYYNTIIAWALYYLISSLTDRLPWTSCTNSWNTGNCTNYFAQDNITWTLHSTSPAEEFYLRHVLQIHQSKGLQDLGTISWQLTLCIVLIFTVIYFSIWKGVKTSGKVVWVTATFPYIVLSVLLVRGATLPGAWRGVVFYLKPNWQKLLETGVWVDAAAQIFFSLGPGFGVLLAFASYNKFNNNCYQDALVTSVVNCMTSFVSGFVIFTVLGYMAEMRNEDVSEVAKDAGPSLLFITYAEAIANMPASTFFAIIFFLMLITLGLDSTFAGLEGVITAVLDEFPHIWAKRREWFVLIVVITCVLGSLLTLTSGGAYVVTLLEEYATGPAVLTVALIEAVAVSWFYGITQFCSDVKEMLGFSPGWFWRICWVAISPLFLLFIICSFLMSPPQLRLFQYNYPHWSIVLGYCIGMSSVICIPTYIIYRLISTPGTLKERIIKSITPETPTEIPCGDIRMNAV
Sequence of Glutamate receptor ionotropic, NMDA 2C (Rattus norvegicus) (Q00961 20-1237 limits assumed): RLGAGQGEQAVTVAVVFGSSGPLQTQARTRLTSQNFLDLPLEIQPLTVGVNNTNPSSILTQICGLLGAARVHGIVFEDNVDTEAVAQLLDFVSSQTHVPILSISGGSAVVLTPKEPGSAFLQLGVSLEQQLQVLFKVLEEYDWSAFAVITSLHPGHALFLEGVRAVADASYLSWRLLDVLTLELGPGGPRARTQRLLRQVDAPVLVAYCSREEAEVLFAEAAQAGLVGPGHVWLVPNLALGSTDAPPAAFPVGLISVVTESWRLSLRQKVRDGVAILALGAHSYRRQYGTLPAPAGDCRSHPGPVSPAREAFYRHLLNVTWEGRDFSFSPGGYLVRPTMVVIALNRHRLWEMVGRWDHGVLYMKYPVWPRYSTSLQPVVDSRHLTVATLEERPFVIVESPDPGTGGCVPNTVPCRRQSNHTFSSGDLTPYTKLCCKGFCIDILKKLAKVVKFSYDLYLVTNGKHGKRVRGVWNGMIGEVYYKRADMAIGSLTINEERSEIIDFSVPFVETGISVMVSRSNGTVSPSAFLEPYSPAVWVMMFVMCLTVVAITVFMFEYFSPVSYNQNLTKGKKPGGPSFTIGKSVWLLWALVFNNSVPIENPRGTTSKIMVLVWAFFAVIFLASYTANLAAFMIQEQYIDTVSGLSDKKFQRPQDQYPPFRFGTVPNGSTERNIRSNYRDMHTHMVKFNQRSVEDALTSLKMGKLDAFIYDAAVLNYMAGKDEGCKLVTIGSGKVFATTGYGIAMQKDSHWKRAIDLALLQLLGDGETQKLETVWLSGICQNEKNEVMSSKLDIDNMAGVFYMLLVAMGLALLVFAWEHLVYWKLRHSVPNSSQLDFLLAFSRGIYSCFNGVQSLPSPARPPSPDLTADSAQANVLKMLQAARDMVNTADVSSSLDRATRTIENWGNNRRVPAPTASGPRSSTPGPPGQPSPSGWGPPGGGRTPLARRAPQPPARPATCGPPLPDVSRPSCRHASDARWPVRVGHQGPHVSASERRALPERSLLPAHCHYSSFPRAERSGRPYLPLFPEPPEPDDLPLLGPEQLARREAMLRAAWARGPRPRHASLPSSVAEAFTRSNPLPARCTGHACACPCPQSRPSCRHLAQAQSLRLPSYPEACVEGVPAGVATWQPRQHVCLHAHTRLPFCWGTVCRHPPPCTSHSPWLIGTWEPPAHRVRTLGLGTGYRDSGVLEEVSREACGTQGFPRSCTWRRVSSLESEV

What is called IC50 is the concentration needed to halve the response being measured. As a reminder, the Ki is the equilibrium dissociation constant of an inhibitor or competing ligand from its target. A higher Ki goes with lower affinity. For the molecule `CCN(CC)C(=O)[C@@]1(c2ccccc2)C[C@H]1C(N)c1ccccc1` (some centres not stated), the IC50 on Glutamate NMDA receptor amounted to 17000 nM. Further, the Selectivity index in the assay listed under Rattus norvegicus was greater than 5.9. The Ki in assay [1] is greater than 100000 nM.
Taken in the same sequence, the figures for `CCN(CC)C(=O)[C@@]1(c2ccccc2)C[C@H]1C(N)CC(C)C` (some centres not stated) were 4200 nM, greater than 24 and greater than 100000 nM.
For the molecule `CCCC(N)[C@@H]1C[C@@]1(C(=O)N(CC)CC)c1ccccc1` (some centres not stated), the IC50 at Glutamate NMDA receptor came to 1000 nM. Moreover, the Selectivity index in the assay filed under Rattus norvegicus turned out to be 37. In assay [1], this molecule displayed a Ki of 37000 nM.
The matching figures for `C=CC(N)[C@@H]1C[C@@]1(C(=O)N(CC)CC)c1ccccc1` (some centres not stated): 160 nM, 0.14 and 23 nM.
By inhibition is commonly meant the drop in the measured response relative to a control, in per cent. Low values mean a weak effect, high ones a strong effect. As for `C[C@]12N[C@H](Cc3ccccc31)c1ccccc12`, in assay [2], the inhibition came to 98%.
With `CCN(CC)C(=O)[C@@]1(c2ccccc2)C[C@H]1C(C)N` (stereo in doubt; 2a), the IC50 worked out at 350 nM on Glutamate NMDA receptor and 2300 nM in assay [3]. In assay [1], the Ki turned out to be 14 nM.
For `CCC(N)[C@@H]1C[C@@]1(C(=O)N(CC)CC)c1ccccc1` (stereo in doubt; 2b), the IC50 at Glutamate NMDA receptor is 200 nM; in assay [3] it was 2200 nM. The Ki in assay [1] came to 24000 nM.
Regarding `CCN(CC)C(=O)[C@@]1(c2ccccc2)C[C@H]1C(C)N` (stereo in doubt; 3a), the IC50 on Glutamate NMDA receptor came to 6500 nM. This molecule also returned an inhibition constant Ki in assay [1] of 2400 nM.
The molecule `CCC(N)[C@@H]1C[C@@]1(C(=O)N(CC)CC)c1ccccc1` (stereo in doubt; 3b) returned a Ki in assay [1] greater than 100000 nM.
On the same count and under the same terms, with `CCN(CC)C(=O)[C@]1(c2ccccc2)C[C@@H]1C(C)N` (stereo in doubt; form 1) the figure was greater than 100000 nM.
`CCC(N)[C@H]1C[C@]1(C(=O)N(CC)CC)c1ccccc1` (stereo in doubt; form 1): in assay [3], the IC50 was determined as 39000 nM. The molecule further yielded a Ki in assay [1] greater than 100000 nM.
Consider `CCN(CC)C(=O)[C@]1(c2ccccc2)C[C@@H]1C(C)N` (stereo in doubt; form 2), for which the IC50 at Glutamate NMDA receptor was 19000 nM. This molecule also showed a Ki in assay [1] of 170 nM.
`CCC(N)[C@H]1C[C@]1(C(=O)N(CC)CC)c1ccccc1` (stereo in doubt; form 2): the Ki in assay [1] was greater than 100000 nM.
For `CNC1(c2ccccc2Cl)CCCCC1=O` (configuration not stated) [KETAMINE], the IC50 at Glutamate NMDA receptor worked out at 610 nM.
In turn, `CCN(CC)C(=O)[C@@]1(c2ccccc2)C[C@H]1CN` [LEVOMILNACIPRAN] showed an inhibition in assay [4] of 53%. The affinity in assay [1], expressed as Ki, was 8.5 nM.
Consider `c1ccc(C2(N3CCCCC3)CCCCC2)cc1` [PHENCYCLIDINE], for which the IC50 at Glutamate NMDA receptor amounted to 9.8 nM. This lies in the single-digit nanomolar range.
